These results are taken from ChEMBL document CHEMBL3580660, “Synthesis and Biological Evaluation of Novel Olean-28,13β-lactams as Potential Antiprostate Cancer Agents” (J Med Chem, 2015).

Calls of active or inactive are those of the source. No cut-off for these calls is given here.

Test [1] can be described thus: Antiproliferative activity against human H460 cells after 72 hrs by CCK8 assay. The test is classed as functional, cell-based. To be noted: NCI-H460, 72 h. The essentials:
(§1)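 CCK-8 assay: DU-145, H460, Bxpc-3, BEL-7404 and nontumor WPMY-1 cells seeded at 5 × 10^3 cells/well in 10% FCS DMEM overnight, then exposed in triplicate to 0.041−10 μM for 72 h. CCK-8 added for final 30 min, absorbance 450 nm; inhibition relative to medium-only controls after background subtraction; IC50 as concentration giving 50% inhibition.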

Test [2] is described as follows: Antiproliferative activity against human Bel7404 cells after 72 hrs by CCK8 assay. To be noted: BEL-7404, 72 h. The test is classed as functional, cell-based. In a few lines: as §1
Test [3] in a line: Antiproliferative activity against human BxPC3 cells after 72 hrs by CCK8 assay. The note with it: BXPC-3, 72 h. The test is classed as functional, cell-based. In a few lines:
as §1
In general terms: Formazan colour is commonly taken as a measure of viable cells.

Test [4] is described as follows: Antiproliferative activity against human WPMY-1 cells after 72 hrs by CCK8 assay. To be noted: WPMY-1, 72 h. Type of test: functional, cell-based. In a few lines:
as §1

In test [5] the test system is DU-145. The test is described as follows: Antiproliferative activity against human DU145 cells after 72 hrs by CCK8 assay. The test is classed as functional, cell-based. To be noted: DU-145, 72 h. In a few lines:
as §1

Test [6] has as its system DU-145. The experiment in a line: Antiproliferative activity against human DU145 cells at 2 uM after 72 hrs by CCK8 assay. The test is classed as functional. The essentials:
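DU-145 screening at single concentration 2 μM for 72 h, proliferation by CCK-8 (cells 5 × 10^3/well in 10% FCS DMEM). Percent inhibition vs untreated, background-corrected; mean ± SD from three independent experiments.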

For orientation: IC50 means the concentration that inhibits the measured activity by half. Read a high IC50 as a need for much substance. As to `CC1(C)CC[C@]2(C(=O)n3ccnc3)CC[C@]3(C)[C@H](C(=O)C=C4[C@@]5(C)C=C(C#N)C(=O)C(C)(C)[C@@H]5CC[C@]43C)[C@@H]2C1`, the IC50 was 420 nM in test [1]; 990 nM in test [2]; 1500 nM in test [3]; 2090 nM in test [4]; 690 nM in the test with DU-145 [5].

One may read the inhibition as the relative decrease from the control value, in per cent. On to `CCCCN1C(=O)[C@]23CCC(C)(C)C[C@H]2[C@]12C(=O)C=C1[C@@]4(C)C=C(C#N)C(=O)C(C)(C)[C@@H]4CC[C@@]1(C)[C@]2(C)CC3`, for which the inhibition result in the test on DU-145 [6] is “Active”.

On to `CCCN1C(=O)[C@]23CCC(C)(C)C[C@H]2[C@]12C(=O)C=C1[C@@]4(C)C=C(C#N)C(=O)C(C)(C)[C@@H]4CC[C@@]1(C)[C@]2(C)CC3`, for which the inhibition result in the test with DU-145 [6] was “Active”.

As to `CC1(C)CC[C@]23CC[C@@]4(C)[C@]5(C)CC[C@H]6C(C)(C)C(=O)C(C#N)=C[C@]6(C)C5=CC(=O)[C@@]4([C@@H]2C1)N(CCO)C3=O`, the inhibition result with DU-145 [6] was “Active”.

On to `CC1(C)CC[C@]23CC[C@@]4(C)[C@]5(C)CC[C@H]6C(C)(C)C(=O)C(C#N)=C[C@]6(C)C5=CC(=O)[C@@]4([C@@H]2C1)N(C(C)(C)C)C3=O`, for which the IC50 was 430 nM in test [1]; 1140 nM in test [2]; 660 nM in test [3]; 9600 nM in test [4]; 960 nM in the test with DU-145 [5]. The inhibition entry in the test with DU-145 [6] was “Active”.

Regarding `CN1C(=O)[C@]23CCC(C)(C)C[C@H]2[C@]12C(=O)C=C1[C@@]4(C)C=C(C#N)C(=O)C(C)(C)[C@@H]4CC[C@@]1(C)[C@]2(C)CC3`, the inhibition entry with DU-145 [6] was “Active”.

In the case of `CC1(C)CC[C@]23CC[C@@]4(C)[C@]5(C)CC[C@H]6C(C)(C)C(=O)C(C#N)=C[C@]6(C)C5=CC(=O)[C@@]4([C@@H]2C1)N(CCc1ccccc1)C3=O`, the inhibition entry in the test with DU-145 [6] was “Active”.

The compound `CC1(C)CC[C@]2(C(=O)NC3CCCCC3)CC[C@]3(C)[C@H](C(=O)C=C4[C@@]5(C)C=C(C#N)C(=O)C(C)(C)[C@@H]5CC[C@]43C)[C@@H]2C1` displayed an inhibition at 2 µM in the test on DU-145 [6] (DU-145, 72 h) of 53%.

Regarding `CCCCCCN1C(=O)[C@]23CCC(C)(C)C[C@H]2[C@]12C(=O)C=C1[C@@]4(C)C=C(C#N)C(=O)C(C)(C)[C@@H]4CC[C@@]1(C)[C@]2(C)CC3`, the inhibition result with DU-145 [6] is “Active”.

`CCN1C(=O)[C@]23CCC(C)(C)C[C@H]2[C@]12C(=O)C=C1[C@@]4(C)C=C(C#N)C(=O)C(C)(C)[C@@H]4CC[C@@]1(C)[C@]2(C)CC3`: the inhibition result in the test with DU-145 [6] was “Active”.
